Results collected from several papers.
Protocols differ between the studies behind these lines.
Target: Serine/threonine-protein kinase pim-1 (PIM1, Homo sapiens, UniProt P11309)

CN(C)c1ncc(F)c(-c2cnn3ncccc23)n1 — remaining binding (binding; 1 µM): 82%
COc1cnc(Nc2cccc(S(N)(=O)=O)c2)nc1N1CCN(c2ccccc2)CC1 — remaining binding (binding, competition with immobilised ligand; 1 µM): 95%
CC1CCCN1c1nccc(-c2cnn3ncccc23)n1 (centres unmarked) — remaining binding (binding; 1 µM): 100%
O=C(c1ccc(Nc2nccc(-c3cc4ccccc4s3)n2)cc1)N1CCC(N2CCCC2)CC1 — remaining binding (binding, competition with immobilised ligand; 1 µM): 75%
CNC(=O)c1ccc(Nc2ncc(C(F)(F)F)c(NCc3nccnc3N(C)S(C)(=O)=O)n2)cc1 — remaining binding (cell-free assay, competition with immobilised ligand; 0.1 µM): 93%
Cc1cnc(Nc2ccc(C(=O)N3CCC(N4CCCC4)CC3)cc2)nc1-c1cc2ccccc2s1 — remaining binding (binding, competition with immobilised ligand; 1 µM): 75%
Nc1ncc2c(n1)-c1c([nH]c3ccc(C#CC4CC4)cc13)CCCC2 — remaining binding (binding, competition with immobilised ligand; 1 µM): 73%
C[C@@H]1CN(c2ccc3ncc(-c4ccc5[nH]nc(C6CC6)c5c4)n3n2)C[C@H](C)O1 — remaining binding (binding, competition with immobilised ligand; 50 nM): 66%
C[C@@H](c1ccc(-n2cnc3c(N)ncnc32)cc1)N1CCc2nn(C)c(Cc3ccccc3)c2C1=O — remaining binding (binding, competition with immobilised ligand; 0.1 µM): 97%
O=C(O)c1cc(-c2ccc(C3CCNCC3)cc2)c2ccc(-c3ccc(C(F)(F)F)cc3)cc2c1 — remaining binding (cell-free assay, competition with immobilised ligand; 1 µM): 100%
Cc1cnn2ncc(-c3ccnc(N(C)C)n3)c2c1 — remaining binding (binding; 1 µM): 80%
CNC(=O)Nc1ccc2c(c1)CC[C@@]21OC(=O)N(CC(=O)N(Cc2ccc(F)cc2)[C@@H](C)C(F)(F)F)C1=O — remaining binding (cell-free assay, competition with immobilised ligand; 1 µM): 100%
O=C(Nc1c[nH]nc1C(=O)NC1CCNCC1)c1cc(F)cc(F)c1 — remaining binding (binding, competition with immobilised ligand; 1 µM): 100%
C[C@H]1CCN(c2nccc(-c3cnn4ncccc34)n2)C1 — remaining binding (binding; 1 µM): 83%
O=C1NC(c2ccccn2)Sc2ccccc21 (centres unmarked) — remaining binding (cell-free assay, competition with immobilised ligand; 1 µM): 82%
N[C@@H]1CCN(c2nccc(-c3cnn4ncccc34)n2)C1 — remaining binding (binding; 1 µM): 100%
CC(=O)C1=C(C)N(c2cccc(C(F)(F)F)c2)C(=O)N[C@@H]1c1ccc(C#N)nc1 — remaining binding (cell-free assay, competition with immobilised ligand; 1 µM): 100%
